The target in one data set is Cytochrome P450 2D6 (Homo sapiens, UniProt P10635). The experiment in a line: Inhibition of human CYP2D6. In kind it is ADME.
A short description of data set [1]: AUC (0 to 4 hrs) in mouse at 50 mg/kg, po. The format is ADME, organism-based. Details: time < 4 hr, dose 50 mg/kg, route oral. The conditions noted are these: plasma. Summed up:
(§1)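 Oral dosing to female mice, three per dose group, at 50 and 200 mg/kg in PEG400/water (70:30). Plasma levels of the parent drug were measured at 0.5, 1 and 4 h.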

For another data set, the target named is Cytochrome P450 2C9 (Homo sapiens, UniProt P11712). The experiment in a line: Inhibition of human CYP2C9. The format is ADME.
In a further data set the test system is Mus musculus. The experiment in a line: Ratio of AUC (0 to 4 hrs) in mouse plasma at 200 mg/kg, po to AUC (0 to 4 hrs) in mouse plasma at 50 mg/kg, po. In kind it is ADME, organism-based. The settings on record: in vivo. Put shortly: as §1
Data set [2] deals with T1, Cytochrome P450 3A4 (Homo sapiens, UniProt P08684). Nature of the data set: Inhibition of human CYP3A4 using 7-benzyl-trifluoromethyl coumarin. In kind it is ADME.
Data set [3] is described as follows: AUC (0 to 4 hrs) in mouse at 200 mg/kg, po. In kind it is ADME, organism-based. On the set-up: time < 4 hr, dose 200 mg/kg, route oral. The conditions noted are these: plasma. Summed up: as §1
A further data set concerns the target Cytochrome P450 2C19 (Homo sapiens, UniProt P33261). The experiment in a line: Inhibition of human CYP2C19. The format is ADME.
The next data set concerns the target T2, Cytochrome P450 1A2 (Homo sapiens, UniProt P05177).
T2 sequence (P05177 whole entry): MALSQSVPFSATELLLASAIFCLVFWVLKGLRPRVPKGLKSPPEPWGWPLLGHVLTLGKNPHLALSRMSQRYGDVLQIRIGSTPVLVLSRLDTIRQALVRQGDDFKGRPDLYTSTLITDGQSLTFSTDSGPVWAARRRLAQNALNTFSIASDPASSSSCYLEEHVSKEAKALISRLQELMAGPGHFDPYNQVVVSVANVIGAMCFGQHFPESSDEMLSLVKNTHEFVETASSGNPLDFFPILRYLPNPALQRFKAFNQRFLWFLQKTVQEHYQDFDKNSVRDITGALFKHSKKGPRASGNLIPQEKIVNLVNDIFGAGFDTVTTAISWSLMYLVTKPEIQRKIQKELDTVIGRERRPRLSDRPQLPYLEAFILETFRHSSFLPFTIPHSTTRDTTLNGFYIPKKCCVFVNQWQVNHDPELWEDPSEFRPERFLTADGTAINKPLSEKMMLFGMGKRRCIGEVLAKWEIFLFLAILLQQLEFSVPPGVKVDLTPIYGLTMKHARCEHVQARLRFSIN
Nature of the data set: Inhibition of human CYP1A2. In kind it is ADME.

For data set [4], the target named is T1, Cytochrome P450 3A4. Nature of the data set: Inhibition of human CYP3A4 using 7-benzyloxyresorufin. In kind it is ADME.
Data set [5] is described as follows: Cmax in mouse at 200 mg/kg, po. Details: dose 200 mg/kg, route oral. The conditions noted are these: in vivo. The format is ADME, organism-based. Summed up:
as §1

Data set [6] is described as follows: Cmax in mouse at 50 mg/kg, po. The format is ADME, organism-based. On the set-up: dose 50 mg/kg, route oral. The conditions noted are these: in vivo. Summed up:
as §1

For data set [7], the system named is L2987. The experiment in a line: Antitumor activity against human L2987 cells xenografted po dosed athymic mouse after 14 days. In kind it is functional, organism-based. Put shortly: (§2)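 L2987 non-small cell lung tumors were grown as xenografts in athymic mice. Once tumors were established at 80–100 mm³, animals were dosed orally once daily for 14 consecutive days. Tumor growth was followed through dosing, and activity was expressed as percent tumor growth inhibition (%TGI).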

A short description of data set [8]: Aqueous solubility at pH 5.8. In kind it is physicochemical.
The test system of data set [9] is L2987. The experiment in a line: Antitumor activity against human L2987 cells xenografted athymic mouse at 107 mg/kg/day, po after 14 days. In kind it is functional. The settings on record: L2987, 336 h, read-out: TGI. Summed up:
as §2
Background: Xenograft models place foreign cells or tissue in a host animal.

The test system of data set [10] is L2987. The experiment in a line: Antitumor activity against human L2987 cells xenografted athymic mouse at 80 mg/kg/day, po after 14 days. The format is functional. The settings on record: L2987, 336 h, read-out: TGI. Summed up: as §2
The nature of data set [11]: Aqueous solubility at pH 6.5. In kind it is physicochemical.

Here are results for five compounds from ChEMBL document CHEMBL1141628 (J Med Chem, 2008).

Broadly, the IC50 is the midpoint of a concentration-inhibition curve. A higher IC50 goes with a need for much substance. Usually AUC(0-t) stands for the area under the concentration-time curve up to a stated or last time point. Read a low AUC(0-t) as low exposure. In general, Cmax refers to the peak of the concentration-time curve. What is called solubility is how much of the substance goes into solution per volume.

Converted amounts (≈) assume the structure as drawn. Bounds are passed on as bounds.

Chain of Cytochrome P450 2C9 (P11712 whole entry): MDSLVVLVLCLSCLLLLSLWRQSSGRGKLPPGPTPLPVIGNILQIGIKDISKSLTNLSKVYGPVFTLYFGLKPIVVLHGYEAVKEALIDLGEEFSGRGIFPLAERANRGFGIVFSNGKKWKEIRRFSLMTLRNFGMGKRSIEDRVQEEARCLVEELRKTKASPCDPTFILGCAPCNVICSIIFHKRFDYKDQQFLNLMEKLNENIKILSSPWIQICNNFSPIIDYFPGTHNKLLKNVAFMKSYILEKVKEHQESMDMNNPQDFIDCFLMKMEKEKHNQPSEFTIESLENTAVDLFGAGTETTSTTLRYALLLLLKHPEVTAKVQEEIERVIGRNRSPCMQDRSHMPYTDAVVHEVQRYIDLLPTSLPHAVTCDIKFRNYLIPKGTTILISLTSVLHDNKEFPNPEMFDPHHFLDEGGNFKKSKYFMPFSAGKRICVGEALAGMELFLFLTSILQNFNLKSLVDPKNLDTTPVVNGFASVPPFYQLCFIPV
Chain of Cytochrome P450 2C19 (P33261 whole entry): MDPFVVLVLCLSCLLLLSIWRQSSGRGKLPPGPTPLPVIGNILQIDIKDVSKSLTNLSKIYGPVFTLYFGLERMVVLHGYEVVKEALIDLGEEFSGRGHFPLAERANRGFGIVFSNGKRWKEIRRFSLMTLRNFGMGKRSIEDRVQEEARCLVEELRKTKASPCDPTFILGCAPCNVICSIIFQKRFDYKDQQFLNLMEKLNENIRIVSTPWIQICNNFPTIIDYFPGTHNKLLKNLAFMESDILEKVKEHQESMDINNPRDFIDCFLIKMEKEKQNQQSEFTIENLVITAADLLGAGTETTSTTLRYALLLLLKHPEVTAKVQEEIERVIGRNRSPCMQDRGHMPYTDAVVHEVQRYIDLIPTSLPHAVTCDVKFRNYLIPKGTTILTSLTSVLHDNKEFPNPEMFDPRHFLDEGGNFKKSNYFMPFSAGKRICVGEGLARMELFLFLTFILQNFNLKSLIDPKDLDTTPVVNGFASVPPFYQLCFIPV
Chain of Cytochrome P450 2D6 (P10635 whole entry): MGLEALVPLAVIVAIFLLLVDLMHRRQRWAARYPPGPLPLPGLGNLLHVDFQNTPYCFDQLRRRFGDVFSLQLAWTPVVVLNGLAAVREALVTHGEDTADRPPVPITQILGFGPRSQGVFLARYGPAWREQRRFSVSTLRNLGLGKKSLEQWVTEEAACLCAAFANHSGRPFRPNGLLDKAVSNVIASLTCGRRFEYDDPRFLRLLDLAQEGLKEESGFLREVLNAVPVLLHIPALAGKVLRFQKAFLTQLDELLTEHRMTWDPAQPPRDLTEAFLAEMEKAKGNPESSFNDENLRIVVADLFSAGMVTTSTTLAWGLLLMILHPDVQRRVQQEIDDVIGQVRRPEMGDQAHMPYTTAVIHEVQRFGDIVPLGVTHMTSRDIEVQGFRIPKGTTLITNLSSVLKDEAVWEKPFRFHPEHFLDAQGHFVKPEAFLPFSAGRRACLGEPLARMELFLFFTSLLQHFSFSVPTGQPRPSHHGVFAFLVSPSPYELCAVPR
T1 sequence (P08684 whole entry): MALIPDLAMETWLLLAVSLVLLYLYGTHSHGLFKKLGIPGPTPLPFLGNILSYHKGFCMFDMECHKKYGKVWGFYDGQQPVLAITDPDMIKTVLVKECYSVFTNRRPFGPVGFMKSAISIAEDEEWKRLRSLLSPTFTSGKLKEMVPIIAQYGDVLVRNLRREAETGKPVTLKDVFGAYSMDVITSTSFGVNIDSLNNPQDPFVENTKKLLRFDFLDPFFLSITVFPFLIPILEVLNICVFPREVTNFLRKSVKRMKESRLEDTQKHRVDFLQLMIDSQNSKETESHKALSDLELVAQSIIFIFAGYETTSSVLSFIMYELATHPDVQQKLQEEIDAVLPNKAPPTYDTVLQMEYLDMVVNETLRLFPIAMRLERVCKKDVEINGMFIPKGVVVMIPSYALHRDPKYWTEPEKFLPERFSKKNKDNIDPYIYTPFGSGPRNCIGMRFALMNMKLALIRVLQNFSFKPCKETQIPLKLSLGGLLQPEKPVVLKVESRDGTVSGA

With `Cc1cc2c(F)c(Oc3ncnn4cc(OC[C@@H](C)OC(=O)CN)c(C)c34)ccc2[nH]1`, the IC50 was 12000 nM against Cytochrome P450 2D6; 63 nM against Cytochrome P450 2C9; 160 nM on Cytochrome P450 3A4 [2]; 160 nM against Cytochrome P450 2C19; 3700 nM at Cytochrome P450 1A2; 310 nM at Cytochrome P450 3A4 [4]. For the same compound, the values for the AUC(0-t) at 4 h in data set [1] and in [3] were 69 µM·h and 303 µM·h, respectively. Moreover, the Ratio in the data set on Mus musculus stood at 4.4. Also, the Cmax in data set [5] turned out to be 126 µM; in [6] it was 21 µM.
As for `Cc1cc2c(F)c(Oc3ncnn4cc(OC[C@@H](C)OC(=O)C(C)(C)N)c(C)c34)ccc2[nH]1`, the AUC(0-t) at 4 h in data set [1] amounted to 46 µM·h; in [3] it was 213 µM·h. Besides, the Ratio in the data set on Mus musculus amounted to 4.6. The Cmax in data set [5] is 66 µM; in data set [6], 15 µM.
Consider `Cc1cc2c(F)c(Oc3ncnn4cc(OC[C@@H](C)OC(=O)C(N)CC(C)C)c(C)c34)ccc2[nH]1` (single isomer, unassigned), for which the IC50 is 24000 nM against Cytochrome P450 2D6; 2700 nM at Cytochrome P450 2C9; 95 nM against Cytochrome P450 3A4 [2]; 1800 nM at Cytochrome P450 2C19; 34000 nM on Cytochrome P450 1A2; 370 nM against Cytochrome P450 3A4 [4]. Also, the results for the AUC(0-t) at 4 h in data set [1] and in data set [3] were 113 µM·h and 451 µM·h, respectively. Also, in the data set with Mus musculus, the Ratio turned out to be 4. Also, the Cmax was 152 µM in data set [5] and 31 µM in [6].
Regarding `Cc1cc2c(F)c(Oc3ncnn4cc(OC[C@@H](C)OC(=O)C(C)N)c(C)c34)ccc2[nH]1` (single isomer, unassigned; 8), the IC50 at Cytochrome P450 2D6 is 24000 nM; against Cytochrome P450 2C9, 9700 nM; at Cytochrome P450 2C19 it was 2100 nM; on Cytochrome P450 1A2 it was more than 40000 nM. The AUC(0-t) at 4 h in [1] was 69 µM·h; in [3], 276 µM·h. Further, in the data set on L2987 [7], the Activity result was “Dose-dependent effect”. For the same compound, the solubility in [8] came to 73 mg/mL (≈ 165 mM). Besides, the Cmax in data set [5] amounted to 78 µM; in [6], 21 µM. For the same compound, the inhibition in vivo at 107 mg/kg/day in the data set on L2987 [9] came out at 97%. In the data set on L2987 [10], the inhibition in vivo at 80 mg/kg/day worked out at 85%.
For `Cc1cc2c(F)c(Oc3ncnn4cc(OC[C@@H](C)O)c(C)c34)ccc2[nH]1` [BRIVANIB], the IC50 against Cytochrome P450 2D6, on Cytochrome P450 2C9, against Cytochrome P450 2C19 and against Cytochrome P450 1A2 was more than 40000 nM throughout. The results for the AUC(0-t) at 4 h in [1] and in data set [3] were 45 µM·h and 52 µM·h, respectively. The compound also came in with a solubility in data set [11] of less than 0.001 mg/mL. For the same compound, the values for the Cmax in data set [5] and in data set [6] were 14 µM and 12 µM, respectively.
